Experimental data reported in PubChem BioAssay AID588736 (Vanderbilt Specialized Chemistry Center, 2011).
The source made the active and inactive calls.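 The calls were made as follows: active = compound halving or more than doubling glutamate potency, or top glutamate response under 75% or over 125% of control; inactive = the rest.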

Molecular target: Metabotropic glutamate receptor 1 (Rattus norvegicus) (UniProt P23385)
Experiment: mGlu1 agonist potency fold-shift by compound – calcium fluorescence, HEK293A cells, rat, selectivity assay for mGlu5 PAM project, profiling panel (AID 588736)
Conditions: glutamate CRC shift, at 10 µM; for Emax: measured here: glutamate Emax with compound; for Emin: measured here: glutamate Emin with compound, stronger effect = higher value
How it was run: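 System: rat mGlu1 in HEK293A cells; control set: vehicle-treated glutamate curves as reference for maximal response; measured by: calcium fluorescence with Fluo4-AM dye, 1 µM final; times: compound added at 1.5 s, glutamate curve at 142 s; doses: test compound at a single 10 µM final, or vehicle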

Chain of Metabotropic glutamate receptor 1 (Rattus norvegicus) (P23385 whole entry, looked up): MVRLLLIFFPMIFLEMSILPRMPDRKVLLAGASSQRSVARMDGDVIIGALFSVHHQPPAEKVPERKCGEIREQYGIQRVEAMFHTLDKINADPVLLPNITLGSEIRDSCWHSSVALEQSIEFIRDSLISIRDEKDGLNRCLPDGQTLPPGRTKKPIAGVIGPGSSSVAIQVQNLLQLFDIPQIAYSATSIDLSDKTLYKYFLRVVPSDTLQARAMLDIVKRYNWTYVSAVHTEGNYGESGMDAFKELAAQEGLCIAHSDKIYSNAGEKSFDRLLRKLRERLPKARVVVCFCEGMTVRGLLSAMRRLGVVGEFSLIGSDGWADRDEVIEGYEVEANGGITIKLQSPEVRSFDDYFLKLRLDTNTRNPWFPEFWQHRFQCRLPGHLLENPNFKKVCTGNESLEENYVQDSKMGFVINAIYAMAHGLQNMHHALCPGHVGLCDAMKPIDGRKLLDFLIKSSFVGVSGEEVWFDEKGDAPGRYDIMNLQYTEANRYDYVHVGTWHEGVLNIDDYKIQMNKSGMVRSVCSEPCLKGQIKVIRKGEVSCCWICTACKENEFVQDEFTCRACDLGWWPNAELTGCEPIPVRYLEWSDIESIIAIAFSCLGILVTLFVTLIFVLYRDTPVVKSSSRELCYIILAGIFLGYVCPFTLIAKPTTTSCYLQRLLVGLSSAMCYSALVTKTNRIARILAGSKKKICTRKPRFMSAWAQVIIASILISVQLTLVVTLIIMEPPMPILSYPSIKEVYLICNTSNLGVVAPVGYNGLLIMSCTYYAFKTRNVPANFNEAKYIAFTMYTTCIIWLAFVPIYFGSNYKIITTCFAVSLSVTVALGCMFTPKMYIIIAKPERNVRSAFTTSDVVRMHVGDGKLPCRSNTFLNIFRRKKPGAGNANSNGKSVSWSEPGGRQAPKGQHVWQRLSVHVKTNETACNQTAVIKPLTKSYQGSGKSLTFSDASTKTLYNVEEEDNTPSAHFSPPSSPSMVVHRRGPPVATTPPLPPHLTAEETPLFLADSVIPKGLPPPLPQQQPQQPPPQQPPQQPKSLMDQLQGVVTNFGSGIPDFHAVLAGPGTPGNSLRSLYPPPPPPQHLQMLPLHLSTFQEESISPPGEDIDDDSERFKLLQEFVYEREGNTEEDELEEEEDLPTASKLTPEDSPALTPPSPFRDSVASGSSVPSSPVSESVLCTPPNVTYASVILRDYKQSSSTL

fold shift	Emax [%]	Emin [%]	Structure (SMILES)
1.43 (inactive)	94	1	C[C@@H](NC(=O)c1ccc(C#Cc2cccc(F)c2)cn1)C(C)(C)O
0.93 (inactive)	91	1	CC1(NC(=O)c2ccc(C#Cc3cccc(F)c3)cn2)COC1
